Results as given in ChEMBL document CHEMBL2176947, “Discovery of the First Potent Inhibitors of Mutant IDH1 That Lower Tumor 2-HG in Vivo” (ACS Med Chem Lett, 2012).
Blank lines part the entries; values can stand above or below the compound they belong to. Activity calls are given as the source filed them. The rule behind the calls is not given here.

Assays:
[1] = biological target: T1, Isocitrate dehydrogenase [NADP] cytoplasmic (Homo sapiens, UniProt O75874, R132H); experiment: Inhibition of IDH1 R132H mutant using alpha-ketoglutarate as substrate after 60 mins by resazurin-based fluorimetric analysis
T1 sequence (O75874 2-414 R132H limits assumed): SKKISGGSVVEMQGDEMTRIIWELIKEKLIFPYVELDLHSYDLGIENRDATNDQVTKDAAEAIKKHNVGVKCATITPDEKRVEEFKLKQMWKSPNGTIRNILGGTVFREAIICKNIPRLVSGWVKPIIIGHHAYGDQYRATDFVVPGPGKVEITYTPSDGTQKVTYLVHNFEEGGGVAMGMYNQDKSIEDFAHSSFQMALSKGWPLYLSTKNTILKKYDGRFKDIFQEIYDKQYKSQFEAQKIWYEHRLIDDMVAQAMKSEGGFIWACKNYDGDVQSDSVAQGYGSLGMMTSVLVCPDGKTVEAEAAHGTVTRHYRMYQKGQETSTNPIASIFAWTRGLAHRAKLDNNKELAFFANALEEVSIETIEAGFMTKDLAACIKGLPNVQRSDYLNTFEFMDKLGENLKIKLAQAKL

[2] = Fraction unbound in CD1 nude mouse plasma xenografted with human U87 cells expressing IDH1 R132H mutant at 150 mg/kg, ip administered BID for 1 day; assay type: ADME, organism-based, U-87MG ATCC; parameters: dose 150 mg/kg, route intraperitoneal
[3] = biological target: T2, Isocitrate dehydrogenase [NADP] cytoplasmic (Homo sapiens, UniProt O75874, R132C); experiment: Inhibition of IDH1 R132C mutant using alpha-ketoglutarate as substrate after 60 mins by resazurin-based fluorimetric analysis
T2 sequence (O75874 2-414 R132C limits assumed): as the sequence (O75874 2-414 R132H limits assumed) above, with H131C counted along it

[4] = AUC (0 to 24 hrs) in mouse at 50 mg/kg, ip; assay type: ADME, organism-based; parameters: time < 24 hr, dose 50 mg/kg, route intraperitoneal; conditions: plasma
Method in brief: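 Mouse given a single IP dose of 50 mg/kg; plasma exposure expressed as AUC0−24h.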

[5] = Plasma protein binding in mouse by equilibrium dialysis method; assay type: ADME, cell-free; conditions: read-out: PPB (converted)
Method in brief: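 Mouse plasma protein binding measured by equilibrium dialysis.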

HT-1080 = experiment: Growth inhibition of human HT1080 cells after 72 hrs by CellTiter-Glo assay; assay type: functional; conditions: HT-1080, 72 h
Method in brief: (§1)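 Cells exposed to compound for 72 h, run within the same experiment as the 2-HG assay; total cellular ATP measured; concentration giving 50% growth inhibition (GI50) determined.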

Mus musculus [6] = experiment: Inhibition of IDH1 R132H mutant in human U87 cells xenografted in CD1 nude mouse assessed as inhibition of 2-hydroxyglutarate production at 150 mg/kg, ip administered as single dose by LC/MS analysis relative to vehicle-treated control; assay type: functional, U-87MG ATCC; conditions: route intraperitoneal
Method in brief: (§2)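 Female nude mice bearing U87 R132H tumor xenografts dosed IP at 150 mg/kg in 0.5% MC/0.2% Tween 80, one dose or three BID doses; blood and tumor sampled at several time points; tumor 2-HG quantified by LC/MS/MS against vehicle-dosed animals.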

[7] = Hepatic extraction ratio in rat liver microsomes; assay type: ADME, Microsome; conditions: read-out: ERH
Method in brief: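 Compound incubated with rat liver microsomes in vitro. Turnover in the incubation was used to estimate the hepatic extraction ratio. Human microsomes were run alongside.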

[8] = biological target: T3, Isocitrate dehydrogenase [NADP] cytoplasmic (Homo sapiens, UniProt O75874); experiment: Inhibition of wild type IDH1 using DL-isocitrate as substrate by resazurin-based fluorimetric analysis
T3 sequence (O75874 whole entry): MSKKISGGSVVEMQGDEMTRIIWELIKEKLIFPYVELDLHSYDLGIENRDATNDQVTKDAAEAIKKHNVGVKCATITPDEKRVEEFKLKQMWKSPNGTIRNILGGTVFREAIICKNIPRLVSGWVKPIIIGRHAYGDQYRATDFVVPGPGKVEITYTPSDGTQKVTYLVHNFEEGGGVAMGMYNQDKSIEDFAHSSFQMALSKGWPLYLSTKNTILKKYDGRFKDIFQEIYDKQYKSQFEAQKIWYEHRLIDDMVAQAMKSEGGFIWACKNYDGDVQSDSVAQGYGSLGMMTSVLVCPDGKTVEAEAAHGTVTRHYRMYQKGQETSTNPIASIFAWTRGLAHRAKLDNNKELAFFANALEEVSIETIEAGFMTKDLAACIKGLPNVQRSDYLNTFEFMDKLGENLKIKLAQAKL

[9] = biological target: T2, Isocitrate dehydrogenase [NADP] cytoplasmic; experiment: Inhibition of IDH1 R132C mutant endogenously expressing human HT1080 cells assessed as inhibition of 2-hydroxyglutarate production after 48 hrs by LC/MS analysis
[10] = Growth inhibition of human U87 cells after 72 hrs by CellTiter-Glo assay; assay type: functional, U-87MG ATCC; conditions: U-87 MG; method in brief: as §1
Mus musculus [11] = experiment: Inhibition of IDH1 R132H mutant in human U87 cells xenografted in CD1 nude mouse assessed as inhibition of 2-hydroxyglutarate production at 150 mg/kg, ip administered BID by LC/MS analysis relative to vehicle-treated control; assay type: functional, U-87MG ATCC; conditions: route intraperitoneal; method in brief: as §2
[12] = biological target: T1, Isocitrate dehydrogenase [NADP] cytoplasmic; experiment: Inhibition of IDH1 R132H mutant expressed in human U87 cells assessed as inhibition of 2-hydroxyglutarate production after 48 hrs by LC/MS analysis; assay type: cell-based, U-87MG ATCC
[13] = biological target: T3, Isocitrate dehydrogenase [NADP] cytoplasmic; experiment: Inhibition of wild type IDH1 using DL-isocitrate as substrate by resazurin-based fluorimetric analysis relative to control
[14] = system: Isocitrate dehydrogenase [NADP] cytoplasmic (Homo sapiens), O75874 [R132H]; experiment: Competitive inhibition of IDH1 R132H mutant using alpha-ketoglutarate as substrate by stopped-flow spectrophotometric analysis
Chain of Isocitrate dehydrogenase [NADP] cytoplasmic (Homo sapiens), O75874 [R132H] (O75874 whole entry R132H): as the sequence (O75874 whole entry) above, with R132H counted along it

[15] = system: Isocitrate dehydrogenase [NADP] cytoplasmic (Homo sapiens), O75874 [R132H]; experiment: Reversible inhibition of IDH1 R132H mutant using alpha-ketoglutarate as substrate by stopped-flow spectrophotometric analysis
[16] = system: Isocitrate dehydrogenase [NADP] cytoplasmic (Homo sapiens), O75874 [R132H]; experiment: Uncompetitive inhibition of IDH1 R132H mutant using NADPH as substrate by stopped-flow spectrophotometric analysis

Structure (SMILES): Cc1ccccc1C(C(=O)NC1CCCCC1)N(C(=O)CN1CCNCC1)c1cccc(F)c1 (racemic)
IC50 [1]: 5640 nM

Structure (SMILES): Cc1ccccc1C(C(=O)NC1CCCCC1)N(C(=O)CNC1CCCC1)c1cccc(F)c1 (racemic)
IC50 [1]: 450 nM

Structure (SMILES): Cc1ccccc1C(C(=O)NC1CCCCC1)N(C(=O)Cn1ccnc1C)c1cccc(F)c1 (racemic)
fraction unbound at 24 h [2]: 0.043
IC50 [3]: 160 nM
AUC(0-t) at 24 h [4]: 20800 ng·h/mL
IC50 [1]: 70 nM
fraction unbound [5]: 0.043
GI50 (HT-1080): > 20000 nM
Imax (Mus musculus [6]): 69%
hepatic extraction ratio [7]: 0.85
IC50 [8]: > 100000 nM
IC50 [9]: 480 nM
GI50 [10]: > 20000 nM
Imax (Mus musculus [11]): 89.4%

Structure (SMILES): Cc1ccccc1C(C(=O)NC1CCCCC1)N(C(=O)CN1CCc2ccccc21)c1cccc(F)c1 (racemic)
IC50 [1]: 140 nM

Structure (SMILES): Cc1ccccc1C(C(=O)NC1CCCCC1)N(C(=O)CNC1CCCCC1)c1cccc(F)c1 (racemic)
IC50 [1]: 1270 nM

Structure (SMILES): Cc1ccccc1C(C(=O)NC1CCCCC1)N(C(=O)Cn1ccc2ccccc21)c1cccc(F)c1 (racemic)
IC50 [3]: 40 nM
IC50 [1]: 70 nM
IC50 [12]: 370 nM
GI50 (HT-1080): > 20000 nM
IC50 [8]: > 100000 nM
IC50 [9]: 170 nM
GI50 [10]: > 20000 nM

Structure (SMILES): Cc1ccccc1C(C(=O)NC1CCC1)N(C(=O)Cc1cccs1)c1cccc(F)c1 (racemic)
IC50 [1]: 290 nM

Structure (SMILES): O=C(NC1CCCCC1)[C@H](c1ccccc1)N(C(=O)Cc1cccs1)c1cccc(F)c1
IC50 [1]: 60 nM

Structure (SMILES): Cc1ccccc1C(C(=O)NC1CCCCC1)N(C(=O)Cc1ccncc1)c1cccc(F)c1 (racemic)
IC50 [3]: 50 nM
IC50 [1]: 50 nM
IC50 [12]: 210 nM
Imax [13]: 34%
GI50 (HT-1080): > 20000 nM
IC50 [8]: 19300 nM
IC50 [9]: 260 nM
GI50 [10]: > 20000 nM

Structure (SMILES): Cc1ccccc1C(C(=O)NC1CCCCC1)N(C(=O)CNc1ccccc1)c1cccc(F)c1 (racemic)
IC50 [1]: 60 nM

Structure (SMILES): Cc1ccccc1C(C(=O)NC1CCCCC1)N(CCc1cccs1)c1cccc(F)c1 (racemic)
IC50 [1]: > 100000 nM

Structure (SMILES): Cc1ccccc1C(C(=O)NCc1ccccc1)N(C(=O)Cc1cccs1)c1cccc(F)c1 (racemic)
IC50 [1]: 1800 nM

Structure (SMILES): Cc1ccccc1C(C(=O)NC1CCCCC1)N(C(=O)CN(C)c1ccccc1)c1cccc(F)c1 (racemic)
IC50 [1]: 50 nM

Structure (SMILES): Cc1ccccc1C(C(=O)NC1CCCCC1)N(C(=O)CN1CCCC1)c1cccc(F)c1 (racemic)
IC50 [1]: 1630 nM

Structure (SMILES): Cc1ccccc1C(C(=O)NC1CCCCC1)N(C(=O)Cc1cscn1)c1cccc(F)c1 (racemic)
IC50 [3]: 60 nM
IC50 [1]: 100 nM
IC50 [12]: 290 nM
Imax [13]: 32%
GI50 (HT-1080): > 20000 nM
IC50 [8]: 19700 nM
IC50 [9]: 220 nM
GI50 [10]: > 20000 nM

Structure (SMILES): Cc1ccccc1C(CNC1CCCCC1)N(C(=O)Cc1cccs1)c1cccc(F)c1 (racemic)
IC50 [1]: > 100000 nM

Structure (SMILES): CC(C(=O)NC1CCCCC1)(c1ccccc1)N(C(=O)Cc1cccs1)c1cccc(F)c1 (racemic)
IC50 [1]: 1400 nM

Structure (SMILES): Cc1ccccc1C(C(=O)NC1CCCCC1)N(C(=O)CN1CCOCC1)c1cccc(F)c1 (racemic)
IC50 [1]: 240 nM

Structure (SMILES): CN(C(=O)C(c1ccccc1)N(C(=O)Cc1cccs1)c1cccc(F)c1)C1CCCCC1 (racemic)
IC50 [1]: 3600 nM

Structure (SMILES): Cc1ccccc1C(C(=O)NC1CCCCC1)N(C(=O)Cn1cncn1)c1cccc(F)c1 (racemic)
IC50 [1]: 140 nM

Structure (SMILES): Cc1ccccc1C(C(=O)NC1CCCC1)N(C(=O)Cc1cccs1)c1cccc(F)c1 (configuration not stated)
inhibition [14]: Active
IC50 [3]: 50 nM
IC50 [1]: 90 nM
inhibition [15]: Active
IC50 [12]: 580 nM
Imax [13]: 32%
GI50 (HT-1080): > 20000 nM
inhibition [16]: Active
IC50 [8]: 7700 nM
IC50 [9]: 390 nM
GI50 [10]: > 20000 nM

Structure (SMILES): Cc1ccccc1C(C(=O)NC1CCCCC1)N(C(=O)Cn1cccn1)c1cccc(F)c1 (racemic)
IC50 [1]: 420 nM

Structure (SMILES): Cc1ccccc1C(C(=O)NC1CCOCC1)N(C(=O)Cc1cccs1)c1cccc(F)c1 (racemic)
IC50 [1]: 640 nM

Structure (SMILES): Cc1ccccc1C(C(=O)NC(C)(C)C)N(C(=O)Cc1cccs1)c1cccc(F)c1 (racemic)
IC50 [1]: 860 nM

Continued, in another order:

IC50 [1]: 900 nM
Structure (SMILES): Cc1ccccc1C(C(=O)NC1CCCCC1)N(C(=O)CCl)c1cccc(F)c1 (racemic)

IC50 [3]: 30 nM
IC50 [1]: 60 nM
IC50 [12]: 360 nM
Imax [13]: 39%
GI50 (HT-1080): > 3000 nM
IC50 [8]: 6300 nM
IC50 [9]: 90 nM
Structure (SMILES): Cc1ccccc1C(C(=O)NC1CCCCC1)N(C(=O)Cc1c[nH]c2ccccc12)c1cccc(F)c1 (racemic)
GI50 [10]: > 20000 nM

IC50 [1]: 7800 nM
Structure (SMILES): Cc1ccccc1C(C(=O)NC1CCCCC1)N(C(=O)CN)c1cccc(F)c1 (racemic)

IC50 [1]: 570 nM
Structure (SMILES): Cc1ccccc1NC(=O)C(c1ccccc1C)N(C(=O)Cc1cccs1)c1cccc(F)c1 (racemic)

IC50 [3]: 30 nM
IC50 [1]: 50 nM
IC50 [12]: 190 nM
Imax [13]: 22%
GI50 (HT-1080): > 20000 nM
IC50 [8]: 2900 nM
IC50 [9]: 150 nM
Structure (SMILES): Cc1ccccc1C(C(=O)NC1CCCCC1)N(C(=O)Cc1cccs1)c1cccc(F)c1 (racemic)
GI50 [10]: > 20000 nM

IC50 [1]: 2880 nM
Structure (SMILES): Cc1ccccc1C(C(=O)NC1CC1)N(C(=O)Cc1cccs1)c1cccc(F)c1 (racemic)

IC50 [3]: 40 nM
IC50 [1]: 80 nM
IC50 [12]: 240 nM
GI50 (HT-1080): > 20000 nM
IC50 [8]: > 100000 nM
IC50 [9]: 110 nM
Structure (SMILES): Cc1ccccc1C(C(=O)NC1CCCCC1)N(C(=O)Cn1c(C)nc2ccccc21)c1cccc(F)c1 (racemic)
GI50 [10]: > 20000 nM

IC50 [1]: 80 nM
Structure (SMILES): O=C(NC1CCCCC1)C(c1ccccc1)N(C(=O)Cc1cccs1)c1cccc(F)c1 (configuration not stated)

IC50 [1]: 53100 nM
Structure (SMILES): Cc1ccccc1C(C(=O)NC1CCNCC1)N(C(=O)Cc1cccs1)c1cccc(F)c1 (racemic)

IC50 [1]: 190 nM
Structure (SMILES): Cc1ccccc1C(C(=O)NC1CCCCC1)N(C(=O)CNC1CC1)c1cccc(F)c1 (racemic)

IC50 [1]: > 11000 nM
Structure (SMILES): O=C(NC1CCCCC1)[C@@H](c1ccccc1)N(C(=O)Cc1cccs1)c1cccc(F)c1

IC50 [1]: 1100 nM
Structure (SMILES): Cc1ccccc1C(C(=O)NC1CCCCC1)N(C(=O)Cc1cncnc1)c1cccc(F)c1 (racemic)
